For one compound, inhibition, INH and Activity results are on record in ChEMBL document CHEMBL4393678, “Novel Tetrahydroquinazolinamines as Selective Histamine 3 Receptor Antagonists for the Treatment of Obesity” (J Med Chem, 2019).

Active and inactive are the calls of the source. The rule behind the calls is not given here.

Data set [1] deals with D(2) dopamine receptor (Homo sapiens) (UniProt P14416). The data set can be described thus: Agonist activity at Gi-coupled D2 receptor (unknown origin) expressed in HEK293T cells assessed as inhibition of forskolin-stimulated cAMP accumulation preincubated for 10 to 15 followed by forskolin-stimulation by Glo-sensor assay. The data set is classed as functional, cell-based. Background: Changes in cAMP serve as a functional read-out for many G protein-coupled receptors.

Data set [2] has as its target D(1A) dopamine receptor (Homo sapiens) (UniProt P21728). The data set can be described thus: Antagonist activity at Gs-coupled D1 receptor (unknown origin) expressed in HEK293T cells assessed as reduction in histamine-induced inhibition of forskolin-stimulated cAMP accumulation preincubated for 10 to 15 followed by histamine addition for 10 mins and subsequent forskolin-stimulation by Glo-sensor assay. The data set is classed as functional, cell-based.

The target of data set [3] is D(2) dopamine receptor (Homo sapiens) (UniProt P14416). The data set is described as follows: Antagonist activity at Gi-coupled D2 receptor (unknown origin) expressed in HEK293T cells assessed as reduction in […] inhibition of forskolin-stimulated cAMP accumulation preincubated for 10 to 15 followed by […] for 10 mins and subsequent forskolin-stimulation by Glo-sensor assay. The format is functional, cell-based.

In data set [4] the target is T1, D(4) dopamine receptor (Homo sapiens) (UniProt P21917).
T1 sequence (whole entry): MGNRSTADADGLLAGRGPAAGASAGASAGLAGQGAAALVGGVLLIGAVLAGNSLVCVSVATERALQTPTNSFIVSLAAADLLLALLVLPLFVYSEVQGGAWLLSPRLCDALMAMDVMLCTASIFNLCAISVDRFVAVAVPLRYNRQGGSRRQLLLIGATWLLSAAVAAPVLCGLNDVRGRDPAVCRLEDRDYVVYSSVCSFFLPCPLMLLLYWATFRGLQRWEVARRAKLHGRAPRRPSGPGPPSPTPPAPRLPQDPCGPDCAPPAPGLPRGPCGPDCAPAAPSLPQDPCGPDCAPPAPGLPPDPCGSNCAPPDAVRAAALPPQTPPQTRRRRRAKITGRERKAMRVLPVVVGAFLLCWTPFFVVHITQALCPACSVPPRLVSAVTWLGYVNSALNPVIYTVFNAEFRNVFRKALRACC
The data set is described as follows: Antagonist activity at D4 receptor (unknown origin).

Data set [5] deals with D(1B) dopamine receptor (Homo sapiens) (UniProt P21918). The data set is described as follows: Agonist activity at Gs-coupled D5 receptor (unknown origin) expressed in HEK293T cells assessed as inhibition of forskolin-stimulated cAMP accumulation preincubated for 10 to 15 followed by forskolin-stimulation by Glo-sensor assay. The data set is classed as functional, cell-based.

The target in data set [6] is T2, G-protein coupled bile acid receptor 1 (Homo sapiens) (UniProt Q8TDU6).
T2 sequence (whole entry): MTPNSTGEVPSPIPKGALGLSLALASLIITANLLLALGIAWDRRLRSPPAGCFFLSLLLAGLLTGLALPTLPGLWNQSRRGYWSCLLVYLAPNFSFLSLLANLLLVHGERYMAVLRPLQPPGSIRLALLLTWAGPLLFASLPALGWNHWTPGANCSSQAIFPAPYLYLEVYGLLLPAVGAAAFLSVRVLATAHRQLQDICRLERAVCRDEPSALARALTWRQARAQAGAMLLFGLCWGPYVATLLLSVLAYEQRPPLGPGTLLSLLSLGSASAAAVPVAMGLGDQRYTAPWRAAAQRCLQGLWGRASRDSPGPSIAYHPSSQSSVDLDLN
The data set is described as follows: Agonist activity at Gs-coupled GPBAR1 (unknown origin) expressed in HEK293T cells assessed as inhibition of forskolin-stimulated cAMP accumulation preincubated for 10 to 15 followed by forskolin-stimulation by Glo-sensor assay. The data set is classed as functional, cell-based.

Data set [7] has as its system Mus musculus. The data set can be described thus: In vivo antagonist activity at H3R in 12 hrs fasted db/db-induced obese C57BL/6J mouse model assessed as increase in c-FOS expression in para-ventricular nucleus of hypothalamus at 20 mg/kg, ip measured after 90 mins by immunohistochemistry-based fluorescence assay. The data set is classed as functional, organism-based.

The subject of data set [8] is Mus musculus. The data set is described as follows: Anorexic effect in 12 hrs fasted db/db-induced obese C57BL/6J mouse model assessed as reduction in cumulative food intake at 20 mg/kg, po pretreated for 30 mins followed by food addition measured after 4 hrs in presence of histidine decarboxylase inhibitor alpha-MDLH. The format is functional, organism-based. Put shortly: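 Mice starved 12 h (8:00 am to 8:00 pm) with water available, then housed singly. Compound given orally in 5% gum acacia in normal saline; vehicle group received the same. Cumulative food intake measured over 4 h of the night phase (9:00 pm to 1:00 am), starting 30 min after dosing. Antagonism arms: imitet 5 mg/kg i.p. 30 min before compound, or α-methyl-DL-histidine 20 mg/kg i.p. 2 h before.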

For data set [9], the system named is Mus musculus. The data set can be described thus: Anti-obesity activity in high fat diet-induced obese C57BL/6J mouse model assessed as change in body weight at 10 mg/kg, po measured after 6 weeks (reference value: 3.86 +/- 0.99 g). The format is functional. Put shortly: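 Male C57BL/6J mice (6–8 weeks, 22–25 g) on high-fat diet, with a normal-chow group included. Daily chronic oral dosing against vehicle for six weeks. Percent body weight change followed over the treatment days, and net body weight change taken at six weeks. n=5-6 per group. Two-way ANOVA, or one-way ANOVA with Newman-Keuls test.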

For data set [10], the system named is Mus musculus. The data set can be described thus: Anti-obesity activity in high fat diet-induced obese C57BL/6J mouse model assessed as reduction in body fat mass at 20 mg/kg, po measured after 6 weeks relative to control by NMR-based magnetic resonance imaging analysis. The data set is classed as functional. Set-up: scale not given: the % may be the effect or the level left.

Data set [11] in a line: Toxicity in lean C57BL/6J mouse assessed as change in body fat mass at 10 to 20 mg/kg, po measured after 6 weeks. The data set is classed as organism-based. The following applies: in vivo, 1008 h.
Data set [12] has as its system Mus musculus. The data set can be described thus: Anti-obesity activity in 16 hrs fasted db/db-induced obese C57BL/6J mouse model assessed as improvement in glucose homeostasis at 20 mg/kg, po treated prior to glucose addition measured after 15 to 120 mins by IPGTT. The format is functional, organism-based. Put shortly:
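Mice fasted 16 h; baseline tail-vein glucose read by glucometer. Glucose given i.p. at 2 g/kg (C57BL/6J) or 1 g/kg (db/db).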

The test system of data set [13] is Mus musculus. The data set can be described thus: Anti-obesity activity in high fat diet-induced obese C57BL/6J mouse model assessed as change in LDL level at 10 to 20 mg/kg, po measured after 6 weeks. The format is functional, organism-based. Put shortly:
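At the end of treatment (six weeks HFD, four weeks db/db), mice euthanized with avertin 350 mg/kg. Blood taken by cardiac puncture into 3.8% sodium citrate. Plasma separated at 4000 rpm and stored at -80 °C. TG, TC, HDLc and LDLc measured on a bio-analyzer.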

For data set [14], the system named is Mus musculus. The data set can be described thus: Anti-obesity activity in 16 hrs fasted db/db-induced obese […] mouse model assessed as reduction in body weight at 20 mg/kg, po measured after 4 weeks. The format is functional, organism-based.

D(2) dopamine receptor (Homo sapiens), sequence (P14416 whole entry): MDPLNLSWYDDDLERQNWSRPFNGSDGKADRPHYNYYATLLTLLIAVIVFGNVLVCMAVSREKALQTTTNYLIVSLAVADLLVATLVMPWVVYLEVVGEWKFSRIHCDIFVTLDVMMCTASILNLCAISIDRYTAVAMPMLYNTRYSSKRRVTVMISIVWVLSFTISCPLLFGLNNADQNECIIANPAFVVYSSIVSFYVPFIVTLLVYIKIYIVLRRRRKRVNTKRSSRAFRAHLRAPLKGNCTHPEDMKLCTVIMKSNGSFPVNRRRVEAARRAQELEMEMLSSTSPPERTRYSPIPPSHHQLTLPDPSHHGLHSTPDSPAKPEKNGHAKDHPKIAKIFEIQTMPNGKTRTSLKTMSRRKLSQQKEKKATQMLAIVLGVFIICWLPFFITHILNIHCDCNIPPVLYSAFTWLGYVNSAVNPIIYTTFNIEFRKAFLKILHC
D(1A) dopamine receptor (Homo sapiens), sequence (P21728 whole entry): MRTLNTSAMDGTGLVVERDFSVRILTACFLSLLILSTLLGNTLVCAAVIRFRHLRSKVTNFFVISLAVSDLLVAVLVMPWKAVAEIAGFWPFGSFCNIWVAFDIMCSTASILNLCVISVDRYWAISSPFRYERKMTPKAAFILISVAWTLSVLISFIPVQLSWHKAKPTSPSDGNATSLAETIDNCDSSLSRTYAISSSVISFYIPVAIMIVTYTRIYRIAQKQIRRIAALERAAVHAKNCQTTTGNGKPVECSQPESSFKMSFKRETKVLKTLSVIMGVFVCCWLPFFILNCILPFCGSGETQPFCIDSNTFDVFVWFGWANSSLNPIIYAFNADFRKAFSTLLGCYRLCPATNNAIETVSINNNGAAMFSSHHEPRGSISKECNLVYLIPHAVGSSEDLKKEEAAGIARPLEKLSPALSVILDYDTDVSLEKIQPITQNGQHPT
D(1B) dopamine receptor (Homo sapiens), sequence (P21918 whole entry): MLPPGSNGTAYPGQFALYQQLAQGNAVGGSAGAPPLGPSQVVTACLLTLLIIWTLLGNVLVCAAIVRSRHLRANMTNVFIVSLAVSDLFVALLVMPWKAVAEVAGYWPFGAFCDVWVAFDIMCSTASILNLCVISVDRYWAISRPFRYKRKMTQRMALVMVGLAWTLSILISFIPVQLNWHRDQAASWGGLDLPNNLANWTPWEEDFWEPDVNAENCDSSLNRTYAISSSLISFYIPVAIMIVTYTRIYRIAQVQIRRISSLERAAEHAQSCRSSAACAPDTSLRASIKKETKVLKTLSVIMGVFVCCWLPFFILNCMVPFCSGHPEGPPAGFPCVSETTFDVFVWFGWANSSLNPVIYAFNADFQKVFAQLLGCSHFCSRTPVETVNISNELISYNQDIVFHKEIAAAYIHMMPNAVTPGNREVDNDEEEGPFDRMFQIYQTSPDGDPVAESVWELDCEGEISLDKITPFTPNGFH

Take `COc1ccc(-c2nc(N)nc3c2CCCC3C)cc1` (racemic): the inhibition result in data set [1], in [2], in data set [3] and in data set [4] was “inactive” in each case. Moreover, the INH in data set [5] is over 10 µM. The outcome (in [6]; in the data set with Mus musculus [8]; with Mus musculus [13]) was inactive. The outcome in the data set with Mus musculus [7], with Mus musculus [12] and with Mus musculus [14] was Active. Also, the Activity in the data set on Mus musculus [9] is 2.6 g; in the data set on Mus musculus [10] it was 27.1%; in data set [11], “Non-Toxic”.
